Tests used:
Type in all cases: cell-based
[1] = target: Nuclear receptor subfamily 4 group A member 3 (Homo sapiens) (UniProt Q92570); assay: Modulation of full length human NOR1 expressed in HEK293 cells co-transfected with luciferase reporter plasmid harboring NurRE response element assessed as increase in luciferase activity incubated for 18 hrs by luciferase reporter gene assay; conditions: filed as modulator
Procedure, shortened: (§1)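 Full-length NOR-1 plasmid was transfected via Lipofectamine 2000, either alone (2 μg) or at 1 μg with full-length RXRα (1 μg). It was paired with a 3xNBRE or 3xNurRE luciferase reporter (6 μg), 8 μg total DNA, for 18 h. Cells were replated at 10,000/well for 4 h, then given a full ligand dose response or vehicle in quadruplicate for 18 h. Luciferase was read; no EC50/IC50 was fitted.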

[2] = target: Nuclear receptor subfamily 4 group A member 2 (Homo sapiens) (UniProt P43354); assay: Modulation of full length human Nurr1 expressed in HEK293T cells co-transfected with RXRalpha and luciferase reporter plasmid harboring NurRE response element assessed as increase in luciferase activity incubated for 18 hrs by luciferase reporter-gene assay; conditions: filed as modulator
Nuclear receptor subfamily 4 group A member 2 (Homo sapiens), sequence (P43354 whole entry): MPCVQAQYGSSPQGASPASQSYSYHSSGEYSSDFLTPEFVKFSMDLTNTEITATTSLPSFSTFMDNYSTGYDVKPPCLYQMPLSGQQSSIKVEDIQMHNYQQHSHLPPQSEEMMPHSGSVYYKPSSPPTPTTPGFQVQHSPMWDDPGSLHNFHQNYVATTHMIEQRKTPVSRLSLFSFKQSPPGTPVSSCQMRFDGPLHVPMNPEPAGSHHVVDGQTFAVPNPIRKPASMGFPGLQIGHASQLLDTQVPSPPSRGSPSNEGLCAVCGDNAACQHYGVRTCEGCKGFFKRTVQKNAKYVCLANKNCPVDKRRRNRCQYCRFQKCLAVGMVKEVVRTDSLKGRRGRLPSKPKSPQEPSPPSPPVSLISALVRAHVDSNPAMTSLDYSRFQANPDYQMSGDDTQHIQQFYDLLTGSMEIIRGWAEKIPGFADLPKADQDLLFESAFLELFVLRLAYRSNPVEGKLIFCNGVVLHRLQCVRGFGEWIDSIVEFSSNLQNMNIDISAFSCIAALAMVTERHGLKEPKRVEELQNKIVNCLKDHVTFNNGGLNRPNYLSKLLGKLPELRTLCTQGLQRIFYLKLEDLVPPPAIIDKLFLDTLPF
Procedure, shortened: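 Full-length Nurr1 plasmid, alone (2 μg) or 1 μg plus full-length RXRα (1 μg), cotransfected with 3xNBRE- or 3xNurRE-luciferase reporter (6 μg) using Lipofectamine 2000, 18 h. Cells replated at 10,000/well for 4 h. Four ligand concentrations, or vehicle (water, ethanol or DMSO), added in quadruplicate for 18 h. Luciferase read. Fold change vs vehicle, mean ± s.e.m., one-way ANOVA vs vehicle.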

[3] = target: Nuclear receptor subfamily 4immunitygroup A member 1 (Homo sapiens) (UniProt P22736); assay: Modulation of full length human Nur77 expressed in SK-N-BE(2) cells co-transfected with RXRalpha and luciferase reporter plasmid harboring NBRE response element assessed as increase in luciferase activity incubated for 18 by luciferase reporter gene assay; conditions: SKNBE2, filed as modulator, time 18.0 hrs
Nuclear receptor subfamily 4immunitygroup A member 1 (Homo sapiens), sequence (P22736 whole entry): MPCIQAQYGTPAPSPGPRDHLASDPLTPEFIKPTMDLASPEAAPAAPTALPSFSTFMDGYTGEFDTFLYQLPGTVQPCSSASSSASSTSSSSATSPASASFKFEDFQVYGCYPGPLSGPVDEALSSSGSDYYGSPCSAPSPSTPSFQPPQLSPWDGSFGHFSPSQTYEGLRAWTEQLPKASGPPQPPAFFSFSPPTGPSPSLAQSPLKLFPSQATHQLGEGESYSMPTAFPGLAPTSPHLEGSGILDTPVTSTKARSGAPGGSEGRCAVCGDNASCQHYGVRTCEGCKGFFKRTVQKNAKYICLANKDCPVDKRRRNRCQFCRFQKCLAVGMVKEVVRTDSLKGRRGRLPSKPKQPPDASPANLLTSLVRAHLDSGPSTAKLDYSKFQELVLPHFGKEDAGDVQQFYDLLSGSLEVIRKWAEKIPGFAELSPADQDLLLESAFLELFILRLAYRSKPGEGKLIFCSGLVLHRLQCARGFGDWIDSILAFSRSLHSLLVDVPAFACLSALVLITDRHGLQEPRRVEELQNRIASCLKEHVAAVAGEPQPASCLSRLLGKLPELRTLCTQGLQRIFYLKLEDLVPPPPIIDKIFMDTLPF
Procedure, shortened: (§2)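 Cells seeded at 1.5 million per 10-cm dish. Next day they were transfected (Lipofectamine 2000) with full-length Nur77 or NOR-1 expression plasmid, either alone (2 μg) or 1 μg plus full-length RXRα (1 μg), and 3xNBRE- or 3xNurRE-luciferase reporter (6 μg), 18 h. Cells replated at 10,000/well, 4 h, then ligand dose response added in quadruplicate for 18 h. Luciferase luminescence read.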

[4] = target: Nuclear receptor subfamily 4immunitygroup A member 1 (Homo sapiens) (UniProt P22736); assay: Modulation of full length human Nur77 expressed in HEK293 cells co-transfected with luciferase reporter plasmid harboring NurRE response element assessed as increase in luciferase activity incubated for 18 hrs by luciferase reporter gene assay; conditions: filed as modulator; procedure, shortened: as §2
[5] = target: Nuclear receptor subfamily 4 group A member 3 (Homo sapiens) (UniProt Q92570); assay: Modulation of full length human NOR1 expressed in HEK293T cells co-transfected with RXRalpha luciferase reporter plasmid harboring NBRE response element assessed as increase in luciferase activity incubated for 18 hrs by luciferase reporter gene assay; conditions: filed as modulator; procedure, shortened: as §1
[6] = target: Nuclear receptor subfamily 4 group A member 3 (Homo sapiens) (UniProt Q92570); assay: Modulation of full length human NOR1 expressed in PC12 cells co-transfected with RXRalpha and luciferase reporter plasmid harboring NurRE response element assessed as increase in luciferase activity incubated for 18 by luciferase reporter gene assay; conditions: PC-12, filed as modulator, time 18.0 hrs; procedure, shortened: as §1
[7] = target: Nuclear receptor subfamily 4immunitygroup A member 1 (Homo sapiens) (UniProt P22736); assay: Modulation of full length human Nur77 expressed in PC12 cells co-transfected with luciferase reporter plasmid harboring NurRE response element assessed as increase in luciferase activity incubated for 18 by luciferase reporter gene assay; conditions: PC-12, filed as modulator, time 18.0 hrs; procedure, shortened: as §2
[8] = target: Nuclear receptor subfamily 4immunitygroup A member 1 (Homo sapiens) (UniProt P22736); assay: Modulation of full length human Nur77 expressed in HEK293 cells co-transfected with luciferase reporter plasmid harboring NBRE response element assessed as increase in luciferase activity incubated for 18 hrs by luciferase reporter gene assay; conditions: filed as modulator; procedure, shortened: as §2
[9] = target: Nuclear receptor subfamily 4 group A member 2 (Homo sapiens) (UniProt P43354); assay: Modulation of full length human Nurr1 expressed in SKNBE(2) cells co-transfected with luciferase reporter plasmid harboring NurRE response element assessed as increase in luciferase activity incubated for 18 hrs by luciferase reporter-gene assay; conditions: SKNBE2, filed as modulator
Procedure, shortened: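 Transfection of SK-N-BE(2)-C cells (1:1 EMEM/F12, 10% FBS, 37°C, 5% CO2) used full-length Nurr1 alone (2 μg, no RXRα) with 3xNBRE- or 3xNurRE-luciferase reporter (6 μg) for 18 h. Cells were replated at 10,000/well for 4 h, then exposed to ligand or vehicle in quadruplicate for 18 h. Luminescence was expressed as fold over vehicle, as mean ± s.e.m. (n=4) from 2 independent experiments, one-way ANOVA against vehicle.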

[10] = target: Nuclear receptor subfamily 4immunitygroup A member 1 (Homo sapiens) (UniProt P22736); assay: Modulation of full length human Nur77 expressed in HEK293 cells co-transfected with RXRalpha and luciferase reporter plasmid harboring NurRE response element assessed as increase in luciferase activity incubated for 18 hrs by luciferase reporter gene assay; conditions: filed as modulator; procedure, shortened: as §2
[11] = target: Nuclear receptor subfamily 4immunitygroup A member 1 (Homo sapiens) (UniProt P22736); assay: Modulation of full length human Nur77 expressed in SK-N-BE(2) cells co-transfected with luciferase reporter plasmid harboring NurRE response element assessed as increase in luciferase activity incubated for 18 by luciferase reporter gene assay; conditions: SKNBE2, filed as modulator, time 18.0 hrs; procedure, shortened: as §2
[12] = target: Nuclear receptor subfamily 4 group A member 3 (Homo sapiens) (UniProt Q92570); assay: Modulation of full length human NOR1 expressed in HEK293T cells co-transfected with RXRalpha luciferase reporter plasmid harboring NurRE response element assessed as increase in luciferase activity incubated for 18 hrs by luciferase reporter gene assay; conditions: filed as modulator; procedure, shortened: as §1
[13] = target: Nuclear receptor subfamily 4immunitygroup A member 1 (Homo sapiens) (UniProt P22736); assay: Modulation of full length human Nur77 expressed in HEK293 cells co-transfected with RXRalpha and luciferase reporter plasmid harboring NBRE response element assessed as increase in luciferase activity incubated for 18 hrs by luciferase reporter gene assay; conditions: filed as modulator; procedure, shortened: as §2
[14] = target: Nuclear receptor subfamily 4 group A member 3 (Homo sapiens) (UniProt Q92570); assay: Modulation of full length human NOR1 expressed in SK-N-BE(2) cells co-transfected with luciferase reporter plasmid harboring NurRE response element assessed as increase in luciferase activity incubated for 18 by luciferase reporter gene assay; conditions: SKNBE2, filed as modulator, time 18.0 hrs; procedure, shortened: as §2
[15] = target: Nuclear receptor subfamily 4 group A member 2 (Homo sapiens) (UniProt P43354); assay: Modulation of full length human Nurr1 expressed in SKNBE(2) cells co-transfected with RXRalpha and luciferase reporter plasmid harboring NBRE response element assessed as increase in luciferase activity incubated for 18 hrs by luciferase reporter-gene assay; conditions: SKNBE2, filed as modulator
Procedure, shortened: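 SK-N-BE(2)-C cells were kept in 1:1 EMEM/F12 with 10% FBS at 37°C and 5% CO2. They were cotransfected with full-length Nurr1 (1 μg), full-length RXRα (1 μg) and 3xNBRE- or 3xNurRE-luc reporter (6 μg) for 18 h, replated at 10,000 cells/well for 4 h, and then treated with ligand or vehicle in quadruplicate for 18 h. The readout was luciferase luminescence as fold over vehicle, reported as mean ± s.e.m. (n=4) from 2 independent experiments, one-way ANOVA.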

[16] = target: Nuclear receptor subfamily 4immunitygroup A member 1 (Homo sapiens) (UniProt P22736); assay: Modulation of full length human Nur77 expressed in PC12 cells co-transfected with RXRalpha and luciferase reporter plasmid harboring NBRE response element assessed as increase in luciferase activity incubated for 18 by luciferase reporter gene assay; conditions: PC-12, filed as modulator, time 18.0 hrs; procedure, shortened: as §2
[17] = target: Nuclear receptor subfamily 4 group A member 2 (Homo sapiens) (UniProt P43354); assay: Modulation of full length human Nurr1 expressed in PC12 cells co-transfected with luciferase reporter plasmid harboring NurRE response element assessed as increase in luciferase activity incubated for 18 hrs by luciferase reporter-gene assay; conditions: PC-12, filed as modulator
Procedure, shortened: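 Here PC12 cells (FK-12 medium, 15% horse serum, 2.5% FBS, 37°C, 5% CO2) received full-length Nurr1 (2 μg) without RXRα, plus 3xNBRE- or 3xNurRE-luciferase reporter (6 μg), for 18 h. Cells were replated at 10,000/well for 4 h, then treated with ligand or vehicle in quadruplicate for 18 h. Luciferase luminescence was normalized to vehicle-treated cells. Results are mean ± s.e.m. (n=4) from 2 independent experiments, with one-way ANOVA against vehicle.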

Nuclear receptor subfamily 4 group A member 3 (Homo sapiens), sequence (Q92570 whole entry): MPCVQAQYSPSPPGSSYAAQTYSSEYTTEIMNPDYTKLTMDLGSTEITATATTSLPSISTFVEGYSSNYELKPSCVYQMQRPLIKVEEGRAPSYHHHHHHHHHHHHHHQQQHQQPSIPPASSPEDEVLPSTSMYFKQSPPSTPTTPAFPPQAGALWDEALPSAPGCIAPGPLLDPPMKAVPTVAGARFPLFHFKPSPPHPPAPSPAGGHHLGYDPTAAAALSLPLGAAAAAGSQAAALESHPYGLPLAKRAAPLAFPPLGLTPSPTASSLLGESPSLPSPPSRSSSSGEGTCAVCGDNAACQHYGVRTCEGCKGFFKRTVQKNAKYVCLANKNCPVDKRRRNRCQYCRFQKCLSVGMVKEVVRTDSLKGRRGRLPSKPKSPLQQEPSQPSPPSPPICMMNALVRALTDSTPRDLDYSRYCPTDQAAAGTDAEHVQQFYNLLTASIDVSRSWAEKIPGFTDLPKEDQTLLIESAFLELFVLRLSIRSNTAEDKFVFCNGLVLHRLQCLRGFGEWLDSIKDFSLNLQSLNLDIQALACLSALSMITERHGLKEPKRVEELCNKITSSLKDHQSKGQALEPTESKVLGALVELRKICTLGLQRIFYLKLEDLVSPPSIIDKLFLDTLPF

Row | Activity [1] | Activity [2] | Activity [3] | Activity [4] | Activity [5] | Activity [6] | Activity [7] | Activity [8] | Activity [9] | Activity [10] | Activity [11] | Activity [12] | Activity [13] | Activity [14] | Activity [15] | Activity [16] | Activity [17] | Structure (SMILES)
1 | Dose-Dependent Effect | Dose-Dependent Effect | Dose-Dependent Effect | Dose-Dependent Effect | Dose-Dependent Effect | Dose-Dependent Effect | Dose-Dependent Effect | Dose-Dependent Effect | Dose-Dependent Effect | Dose-Dependent Effect | Dose-Dependent Effect | Dose-Dependent Effect | Dose-Dependent Effect | Dose-Dependent Effect | Dose-Dependent Effect | Dose-Dependent Effect | Dose-Dependent Effect | CCCCCCCC(=O)c1c(O)cc(O)cc1CC(=O)OCC [CYTOSPORONE B]
2 | Dose-Dependent Effect | Dose-Dependent Effect | Dose-Dependent Effect | Dose-Dependent Effect | Dose-Dependent Effect | Dose-Dependent Effect | Dose-Dependent Effect | Dose-Dependent Effect | Dose-Dependent Effect | Dose-Dependent Effect | Dose-Dependent Effect | Dose-Dependent Effect | Dose-Dependent Effect | Dose-Dependent Effect | Dose-Dependent Effect | Dose-Dependent Effect | Dose-Dependent Effect | CCN(CC)CCCC(C)Nc1ccnc2cc(Cl)ccc12 (stereo unspecified) [CHLOROQUINE]
3 | Dose-Dependent Effect | Dose-Dependent Effect | Dose-Dependent Effect | Dose-Dependent Effect | Dose-Dependent Effect | Dose-Dependent Effect | Dose-Dependent Effect | Dose-Dependent Effect | Dose-Dependent Effect | Dose-Dependent Effect | Dose-Dependent Effect | Dose-Dependent Effect | Dose-Dependent Effect | Dose-Dependent Effect | Dose-Dependent Effect | Dose-Dependent Effect | Dose-Dependent Effect | CCN(CC)Cc1cc(Nc2ccnc3cc(Cl)ccc23)ccc1O [AMODIAQUINE]

Reference: ChEMBL document CHEMBL5030505, “Assessment of NR4A Ligands That Directly Bind and Modulate the Orphan Nuclear Receptor Nurr1” (J Med Chem, 2020)
